Measurements: ChEMBL document CHEMBL5303300, “EUbOPEN Chemogenomics Library - Multiplex” (2023)
“And” between values parts separate entries of the source, which are not always exact repeats. Identical values can stand only once.

Test system: Fibroblast
Test: Multiplex assay against human fibroblast
Format: toxicity, cell-based
Conditions: number of replicates 2
How it was run: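 Compound was added to live cells that had been stained at seeding with Hoechst33342, BioTracker Green Microtubule Cytoskeleton Dye, MitoTracker Red and Annexin V Alexa Fluor 680, and imaging followed on a CQ1 microscope at 37°C and 5% CO2. CellPathfinder machine-learning gating divided cells into Hoechst high-intensity objects or normal cells, normal cells into healthy, pyknosed or fragmented nuclei, and pyknosed cells into mitotic or apoptotic. Tubulin, mitochondrial-mass and membrane-permeability phenotypes are per cents of healthy-nucleus cells.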

[1] = 12 h, 1 µM, compound concentration 1 uM
[2] = 12 h, 10 µM, compound concentration 10 uM
[3] = 24 h, 1 µM, compound concentration 1 uM
[4] = 24 h, 10 µM, compound concentration 10 uM
[5] = 48 h, 1 µM, compound concentration 1 uM
[6] = 48 h, 10 µM, compound concentration 10 uM

## CS(=O)(=O)c1ccc(C(=O)Nc2cc(F)cc(COc3ccc(Br)cc3CN3CC[C@H](O)C3)c2)c(Cl)c1.O=CO
[1]
  Population Apoptotic (%): 47% and 46%
  Population Healthy Nuclei (%): 54% and 67%
  Population Mitotic Cells (%): 52% and 53%
  Population Pyknosed Nuclei (%): 32% and 19%
  Total Cell Count: 177 and 249
[2]
  Population Apoptotic (%): 54% and 58%
  Population Fragmented Nuclei (%): 16% and 19%
  Population Healthy Nuclei (%): 51% and 54%
  Population Mitotic Cells (%): 45% and 41%
  Population Pyknosed Nuclei (%): 31% and 26%
  Total Cell Count: 197 and 232
[3]
  Population Apoptotic (%): 56% and 57%
  Population Fragmented Nuclei (%): 17% and 22%
  Population Healthy Nuclei (%): 55% and 57%
  Population Mitotic Cells (%): 43% and 42%
  Population Pyknosed Nuclei (%): 26% and 20%
  Total Cell Count: 195 and 268
[4]
  Population Fragmented Nuclei (%): 18%
  Population Healthy Nuclei (%): 57% and 54%
  Population Mitotic Cells (%): 9% and 16%
  Population Pyknosed Nuclei (%): 23% and 22%
  Total Cell Count: 187 and 243
[5]
  Population Apoptotic (%): 76%
  Population Fragmented Nuclei (%): 21%
  Population Healthy Nuclei (%): 57% and 61%
  Population Mitotic Cells (%): 21% and 23%
  Population Pyknosed Nuclei (%): 20% and 14%
  Total Cell Count: 201 and 289
[6]
  Population Apoptotic (%): 97%
  Population Fragmented Nuclei (%): 17% and 19%
  Population Healthy Nuclei (%): 54%
  Population Mitotic Cells (%): 2% and 7%
  Population Pyknosed Nuclei (%): 28% and 25%
  Total Cell Count: 144 and 211

## CN(C)C/C=C/C(=O)Nc1ccc(C(=O)Nc2cccc(Nc3ncc(Cl)c(-c4c[nH]c5ccccc45)n3)c2)cc1
[1]
  Population Apoptotic (%): 47% and 41%
  Population Fragmented Nuclei (%): 6% and 9%
  Population Healthy Nuclei (%): 61% and 63%
  Population Hoechst High Intensity Objects (%): 0%
  Population Membrane Permeable-Phenotype (%): 6%
  Population Mitochondria Different-Phenotype (%): 9% and 8%
  Population Mitotic Cells (%): 52% and 58%
  Population Normal (%): 99%
  Population Pyknosed Nuclei (%): 32% and 26%
  Population Tubulin-Different-Phenotype (%): 29% and 25%
  Total Cell Count: 144 and 155
[2]
  Population Apoptotic (%): 50% and 66%
  Population Fragmented Nuclei (%): 21% and 12%
  Population Healthy Nuclei (%): 41% and 42%
  Population Hoechst High Intensity Objects (%): 0%
  Population Membrane Permeable-Phenotype (%): 21% and 22%
  Population Mitochondria Different-Phenotype (%): 10% and 4%
  Population Mitotic Cells (%): 50% and 33%
  Population Normal (%): 99%
  Population Pyknosed Nuclei (%): 36% and 44%
  Population Tubulin-Different-Phenotype (%): 77% and 63%
  Total Cell Count: 180 and 169
[3]
  Population Apoptotic (%): 62% and 51%
  Population Fragmented Nuclei (%): 12% and 10%
  Population Healthy Nuclei (%): 54% and 55%
  Population Hoechst High Intensity Objects (%): 0%
  Population Membrane Permeable-Phenotype (%): 13% and 5%
  Population Mitochondria Different-Phenotype (%): 12% and 11%
  Population Mitotic Cells (%): 37% and 48%
  Population Normal (%): 100%
  Population Pyknosed Nuclei (%): 32% and 35%
  Population Tubulin-Different-Phenotype (%): 37% and 33%
  Total Cell Count: 132 and 140
[4]
  Population Apoptotic (%): 79% and 84%
  Population Fragmented Nuclei (%): 12% and 22%
  Population Healthy Nuclei (%): 31%
  Population Hoechst High Intensity Objects (%): 1% and 0%
  Population Membrane Permeable-Phenotype (%): 23% and 16%
  Population Mitotic Cells (%): 20% and 15%
  Population Normal (%): 98% and 99%
  Population Pyknosed Nuclei (%): 55% and 46%
  Population Tubulin-Different-Phenotype (%): 50% and 74%
  Total Cell Count: 167 and 178
[5]
  Population Apoptotic (%): 72% and 74%
  Population Fragmented Nuclei (%): 15%
  Population Healthy Nuclei (%): 55% and 50%
  Population Hoechst High Intensity Objects (%): 0%
  Population Membrane Permeable-Phenotype (%): 11% and 5%
  Population Mitochondria Different-Phenotype (%): 7% and 8%
  Population Mitotic Cells (%): 27% and 25%
  Population Normal (%): 100%
  Population Pyknosed Nuclei (%): 29% and 34%
  Population Tubulin-Different-Phenotype (%): 39% and 26%
  Total Cell Count: 124 and 149
[6]
  Population Apoptotic (%): 93%
  Population Fragmented Nuclei (%): 32% and 24%
  Population Healthy Nuclei (%): 20% and 19%
  Population Hoechst High Intensity Objects (%): 2% and 0%
  Population Membrane Permeable-Phenotype (%): 25% and 18%
  Population Mitochondria Different-Phenotype (%): 6% and 5%
  Population Mitotic Cells (%): 6%
  Population Normal (%): 97% and 99%
  Population Pyknosed Nuclei (%): 46% and 56%
  Population Tubulin-Different-Phenotype (%): 65% and 68%
  Total Cell Count: 220 and 196

## CCCNc1ccc2ncc(-c3ccncc3)n2n1
[1]
  Population Apoptotic (%): 30% and 34%
  Population Fragmented Nuclei (%): 4% and 14%
  Population Healthy Nuclei (%): 65% and 63%
  Population Hoechst High Intensity Objects (%): 0%
  Population Membrane Permeable-Phenotype (%): 14% and 6%
  Population Mitochondria Different-Phenotype (%): 0%
  Population Mitotic Cells (%): 69% and 65%
  Population Normal (%): 100%
  Population Pyknosed Nuclei (%): 29% and 21%
  Population Tubulin-Different-Phenotype (%): 18% and 9%
  Total Cell Count: 144 and 202
[2]
  Population Apoptotic (%): 51% and 53%
  Population Fragmented Nuclei (%): 12% and 10%
  Population Healthy Nuclei (%): 70% and 75%
  Population Hoechst High Intensity Objects (%): 0%
  Population Membrane Permeable-Phenotype (%): 4% and 3%
  Population Mitochondria Different-Phenotype (%): 5% and 1%
  Population Mitotic Cells (%): 48% and 46%
  Population Normal (%): 100%
  Population Pyknosed Nuclei (%): 17% and 13%
  Population Tubulin-Different-Phenotype (%): 27% and 17%
  Total Cell Count: 157 and 204
[3]
  Population Apoptotic (%): 38% and 42%
  Population Fragmented Nuclei (%): 9% and 14%
  Population Healthy Nuclei (%): 61% and 63%
  Population Hoechst High Intensity Objects (%): 0%
  Population Membrane Permeable-Phenotype (%): 9% and 8%
  Population Mitochondria Different-Phenotype (%): 2% and 1%
  Population Mitotic Cells (%): 61% and 57%
  Population Normal (%): 100%
  Population Pyknosed Nuclei (%): 29% and 21%
  Population Tubulin-Different-Phenotype (%): 25% and 13%
  Total Cell Count: 143 and 193
[4]
  Population Apoptotic (%): 75% and 65%
  Population Fragmented Nuclei (%): 18% and 15%
  Population Healthy Nuclei (%): 65% and 68%
  Population Hoechst High Intensity Objects (%): 0%
  Population Membrane Permeable-Phenotype (%): 5% and 3%
  Population Mitochondria Different-Phenotype (%): 8% and 7%
  Population Mitotic Cells (%): 25% and 34%
  Population Normal (%): 99% and 100%
  Population Pyknosed Nuclei (%): 16%
  Population Tubulin-Different-Phenotype (%): 33% and 30%
  Total Cell Count: 151 and 200
[5]
  Population Apoptotic (%): 55% and 59%
  Population Fragmented Nuclei (%): 14% and 20%
  Population Healthy Nuclei (%): 57% and 59%
  Population Hoechst High Intensity Objects (%): 0%
  Population Membrane Permeable-Phenotype (%): 15% and 8%
  Population Mitochondria Different-Phenotype (%): 1% and 0%
  Population Mitotic Cells (%): 44% and 40%
  Population Normal (%): 100% and 99%
  Population Pyknosed Nuclei (%): 28% and 19%
  Total Cell Count: 150 and 228
[6]
  Population Apoptotic (%): 61% and 80%
  Population Fragmented Nuclei (%): 14% and 13%
  Population Healthy Nuclei (%): 60% and 61%
  Population Hoechst High Intensity Objects (%): 0%
  Population Membrane Permeable-Phenotype (%): 11% and 4%
  Population Mitochondria Different-Phenotype (%): 6% and 5%
  Population Mitotic Cells (%): 38% and 20%
  Population Normal (%): 99%
  Population Pyknosed Nuclei (%): 24% and 25%
  Population Tubulin-Different-Phenotype (%): 45% and 33%
  Total Cell Count: 149 and 198
